Only a selection was taken, and hits are over-represented in it overall.
HUVEC prolif 384: inhibitors of HUVEC proliferation, primary screen, cell-based, 384-well; CellTiter-Glo luminescence, 72 h; hits give low values; viability, % at 10 µM (by protocol); hit rate 1.1% among 86,000; AID 648, 2007;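 active means viability at or below 30%; inactive means viability above 30%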
bCat KO growth: primary screen for growth suppressors in beta-catenin knockout HCT116 cells (colon tumor, human). HCT116 beta-catenin knockout viability, CellTiter-Glo, 60 h; hits give low values. viability, % at 10 µM. AID 818, 2007. hit rate 1.5% among 140,000;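 active means viability at or under a set limit, the compound median less 4 SD, cut at about 6% in these data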
Phagocytosis inh: inhibitors of macrophage phagocytosis, primary screen, imaging, J774A.1 cells, IgG beads; inhibition, % at 5 µM; J774A.1 macrophage IgG-bead phagocytosis; AID 1029, 2008; hit rate 0.07% among 110,000;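 active means inhibition above the mean of the plate negative controls plus 5 SD, cut at about 13% in these data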;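 further: phagocytic index as fraction of beads internalized from green versus red external bead signal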
HCT116 PTEN-null: growth suppression of PTEN-null HCT116, primary screen, cell-based, CellTiter-Glo | HCT116 PTEN-null viability, 60 h; hits give low values | viability, % at 10 µM | hit rate 1.2% among 140,000 | AID 827, 2007;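 active means viability at or below a set limit, 4 SD under the median of all tested compounds, cut at about 3.7% in these data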;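 further: PTEN knockout HCT116 line with beta catenin targeted HCT116 as companion control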
Lung fibro prol: antiproliferative effect on LL 47 fibroblasts – human, LL 47 cells, CellTiter-Glo luminescence, primary screen; viability, % at 10 µM; hit rate 1.1% among 85,000; AID 719, 2007; LL 47 human lung fibroblast viability, ATP luminescence; hits give low values;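 active means viability at or below 50% in the single dose screen; inactive means viability above 50%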;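 further: compound exposure lasted 72 h before the ATP readout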
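Test system: LL 47 human lung fibroblasts; Quantity: 1,150 cells/well; Buffer or medium: IMEM plus 15% FBS; Dosing: tenfold compound dosing solution, DMSO at 0.1%; Timing: overnight cell rest, 72 h compound treatment at 37 °C; Detection: ATP-based CellTiter-Glo luminescent readout; Read-out basis: viability percentage against median untreated-cell control; Controls: cell-only wells, no compound.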
H69AR inhibit: proliferation blockers of H69AR lung cancer cells, primary screen, cell-based, human, 86K library | viability, % at 10 µM | H69AR lung tumor viability, ATP luminescence, 72 h; hits give low values | hit rate 6% among 85,000;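 active means viability at or below 40%; inactive means viability above 40%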;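 further: multidrug resistant small cell line overexpressing MRP-1 efflux transporter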
A number is an active result; n = inactive; x = not tested or not shown.

SMILES	HUVEC prolif 384	bCat KO growth	Phagocytosis inh	HCT116 PTEN-null	Lung fibro prol	H69AR inhibit
CCOC(=O)Cc1csc(Nc2ccc(Cl)cc2)n1	x	n	n	n	x	x
CCc1ccc(NC(=O)CSc2nc3ccccc3c(=O)n2CCCC(=O)N2CCCC2)cc1	n	n	n	n	n	30
O=C(COC(=O)Cn1cnc2ccccc2c1=O)Nc1ccccc1Sc1ccc(Cl)cc1	x	n	n	n	x	x
COc1ccc(NS(=O)(=O)c2ccc(C)c(NC(=O)c3ccc(C)c(S(=O)(=O)N4CCOCC4)c3)c2)cc1	x	n	n	n	x	x
N#CC(c1ccccc1)N(CCCCl)C(=O)c1ccccc1 (centres undefined)	x	n	n	n	x	x
Cc1nc(SCC(=O)NC(C)(C#N)C2CC2)c2c(-c3cccs3)csc2n1 (centres undefined)	x	n	n	n	x	x
COc1ccc(S(=O)(=O)Nc2c(C)ccc3nsnc23)cc1OC	n	n	n	n	n	n
Cc1cc2cc(CN(Cc3ccc4c(c3)OCO4)C(=O)c3ccco3)c(=O)[nH]c2cc1C	n	n	n	n	n	33
O=C(Nc1nccs1)c1ccc2c(=O)n3c(nc2c1)CCCCC3	x	n	n	n	x	x
Cc1[nH]n(-c2ccccc2)c(=O)c1/C=N/O	x	n	x	n	x	x
CCCc1nc(-c2cc3ccc(C)cc3[nH]c2=O)no1	n	n	x	n	n	n
CCCn1c(NC(=O)c2ccc(Br)cc2)nc2ccccc21	n	n	n	n	n	32
CCOC(=O)/C=C1\SCC(=O)N1CC(=O)NCc1cccc(Cl)c1	x	n	n	n	x	x
CCCNC(=O)c1cn(CC)c2cc(N3CCN(C)CC3)c(F)cc2c1=O	n	n	n	n	n	n
COc1ccc2c(c1)c1nc(SCC(C)C)n(CCO)c(=O)c1n2C	n	n	n	n	n	n
CCOc1ccc(CN2CCN(c3cc(C)nc4c5c(C)cc(C)nc5nn34)CC2)cc1	n	n	x	n	n	32
Cc1ccc(N(NC(=O)C(O)(c2ccccc2)c2ccccc2)C(=O)CCl)cc1	x	3.3	n	3.4	x	x
COc1ccc2[nH]c(=O)c(CN(Cc3cccs3)S(=O)(=O)c3c(C)ccc4nsnc34)cc2c1	n	n	n	n	n	2.7
Cc1cc(N2CCN(c3ccccc3)CC2)nc(-c2ccccc2O)n1	n	n	n	n	n	n
CCOC(=O)c1nnc(-c2ccc(C)cc2)nc1Sc1cccc(Cl)c1	n	n	n	n	n	33
COc1cccc(-c2ccc(C#N)c(OC(=O)c3ccc(Cl)cc3)n2)c1	n	n	n	n	n	8.9
COCCn1c(=NC(=O)c2cc(Cl)sc2Cl)sc2cc(S(N)(=O)=O)ccc21	x	n	n	2.3	x	x
O=C(Nc1cccc(F)c1)NC1CC2CCCC(C1)N2C1CC1 (centres undefined)	n	n	n	n	n	n
CCC(=O)Nc1ccccc1C(=O)C(=O)Nc1ccccc1	x	n	n	n	x	x
COc1ccc(-c2csc(N(CCCN(C)C)C(=O)c3cccs3)n2)cc1	n	n	n	n	n	22
SMILES	HUVEC prolif 384	bCat KO growth	Phagocytosis inh	HCT116 PTEN-null	Lung fibro prol	H69AR inhibit
Cc1ccc(N2CCN(c3cc(C)nc4c5c(C)cc(C)nc5nn34)CC2)cc1	n	x	n	x	n	n
CCOC(=O)C1=c2s/c(=C\c3cccnc3)c(=O)n2C(N)=C(C(=O)OC)C1c1cccnc1 (centres undefined)	n	n	x	n	n	n
CSc1nnc(-c2cc[n+](C)cc2)n1CCO	x	n	n	n	x	x
O=C(NNc1ccccc1[N+](=O)[O-])Nc1ccc(Cl)c(Cl)c1	x	n	n	n	x	x
Cc1c(C#N)c2ccccc2n1CC(=O)N1CCCc2ccccc21	n	n	n	n	n	32
O=C(Nc1ccc(OCC(F)(F)C(F)F)c(C(F)(F)F)c1)c1ccccc1O	x	5.2	n	n	x	x
O=C(N/N=C/c1c[nH]c2ccccc12)c1[nH]c2ccc(Br)cc2c1-c1ccccc1	x	1.3	n	1.2	x	x
CCOC(=O)C1=C(C)N=c2s/c(=C3/C(=O)Nc4ccccc43)c(=O)n2C1c1ccc(C)cc1 (centres undefined)	3.2	n	x	n	n	1.8
CCOc1ccccc1-c1nc(-c2cc3ccc(C)cc3[nH]c2=O)no1	n	n	x	n	n	40
CC1=C(C)CS(=O)N(S(=O)(=O)c2ccccc2)C1 (centres undefined)	n	n	n	n	40	1.8
COCCn1c(=S)[nH]c2ccc(N(C)C)cc2c1=O	n	n	n	n	n	n
COCc1cc(/C=N\NC(=O)COc2ccc(Cl)cc2)ccc1OC	x	n	n	n	x	x
CCOC(=O)c1sc(NC(=O)c2cccs2)cc1C	n	n	n	n	n	n
CCCn1c(=O)c(C(=O)NCc2ccncc2)c(O)c2ccccc21	n	n	n	n	n	n
CC1=C(C(=O)Nc2ccccc2)C(c2ccc(C)cc2)N=C(Nc2nc3ccccc3o2)N1 (centres undefined)	x	n	n	3.6	x	x
COc1cccc(CNCCc2c[nH]c3ccccc23)c1OCc1ccccc1	x	5.1	n	n	x	x
Cc1ccccc1OCc1nc(-c2ccc(NC(=O)c3ccco3)cc2)no1	n	n	x	n	n	n
CCC(C)[C@H](NC(=O)Nc1ccc(C(C)=O)cc1)C(=O)OC (some centres undefined)	n	n	n	n	n	n
CCCC(=O)Nc1ccc(C(=O)N/N=C/c2ccc([N+](=O)[O-])o2)cc1	x	2.7	n	1.9	x	x
Cc1cc(N2C3CCC2CC(O)(c2ccc(F)cc2)C3)nc(-c2ccccc2)n1 (centres undefined)	n	n	n	n	n	26.1
CCCOC(=O)c1ccc(Oc2c(-c3ccc(OCC)cc3O)n[nH]c2C)cc1	4.5	n	n	n	n	2.2
CC(=O)Nc1ccccc1N(C)S(=O)(=O)c1ccc(C)cc1	n	n	n	n	n	36.5
COc1cc(Cn2c(-c3nonc3N)nc3ccccc32)ccc1C	n	n	x	n	48	18
Cc1onc(-c2ccccc2)c1C(=O)Nc1sc2c(c1C(N)=O)CCC2	n	n	n	n	n	34
CCOc1ccc(CCNC(=O)C2CCN(c3nnc(-n4cccc4)s3)CC2)cc1	n	n	n	n	n	n
SMILES	HUVEC prolif 384	bCat KO growth	Phagocytosis inh	HCT116 PTEN-null	Lung fibro prol	H69AR inhibit
COc1ccc(-n2c(SCC(=O)NCc3ccco3)nc3c([nH]c4ccccc43)c2=O)cc1	n	n	n	n	n	n
Cc1cc(C(=O)Nc2sc3c(c2C#N)CCCC3)no1	n	n	x	n	n	27
O=c1c2c3c(sc2ncn1/N=C/c1ccc([N+](=O)[O-])o1)CCCC3	x	n	x	n	x	x
CCOC(=O)Cc1nnc2c(Nc3ccc(Cl)cc3)nc3nonc3n12	n	n	n	n	n	14.1
CCCCOc1ccccc1NC(=O)CC1Nc2ccccc2NC1=O (centres undefined)	n	x	n	x	n	40
Cc1ccc(C(=O)c2ccccc2C(=O)OCC(=O)Nc2cccc([N+](=O)[O-])c2)cc1	x	n	n	n	x	x

Compound activity: PubChem, several laboratories
